Assay results: ChEMBL document CHEMBL4699413, “Structure-guided discovery of selective methionyl-tRNA synthetase inhibitors with potent activity against Trypanosoma brucei” (RSC Med Chem, 2020)

Columns and labels:
[1] = Cytotoxicity against human HepG2 cells assessed as reduction in cell viability after 48 hrs by alamar blue dye based assay
[2] = system: Trypanosoma brucei brucei; experiment: Antitrypanosomal activity against blood stream form of Trypanosoma brucei brucei 427 assessed as parasite growth inhibition incubated for 48 hrs by alamar blue dye based assay; type: functional, organism-based; conditions: Trypanosoma brucei, 427, 48 h
Summary of the method: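 Bloodstream-form BSF 427 parasites in HMI-9 with 10% heat-inactivated FBS and penicillin/streptomycin, 37 °C, 5% CO₂; 10 000 cells/well initial inoculum; serial 3-fold dilutions in triplicate; Alamar Blue read at 48 h. Pentamidine control.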

[3] = Cytotoxicity against human WIL2-NS cells assessed as reduction in cell viability after 48 hrs by alamar blue dye based assay
Summary of the method: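 CRL-8155 lymphocytic cells in RPMI with 10% heat-inactivated FBS, 2 mM L-glutamine, 0.4 mM sodium pyruvate, penicillin/streptomycin, 37 °C, 5% CO₂; 30 000 cells/well; quadruplicate serial 3-fold dilutions from 50 µM (or 25 µM); AlamarBlue at 48 h, 50 µM quinacrine as background; percent inhibition versus untreated wells; single experiment.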

[4] = target: T1, Methionine--tRNA ligase, mitochondrial (Homo sapiens, UniProt Q96GW9); experiment: Inhibition of mitochondrial MetRS-mediated mitochondrial protein synthesis in human HepG2 cells measured after 6 days by ELISA; type: cell-based
T1 sequence (Q96GW9 whole entry): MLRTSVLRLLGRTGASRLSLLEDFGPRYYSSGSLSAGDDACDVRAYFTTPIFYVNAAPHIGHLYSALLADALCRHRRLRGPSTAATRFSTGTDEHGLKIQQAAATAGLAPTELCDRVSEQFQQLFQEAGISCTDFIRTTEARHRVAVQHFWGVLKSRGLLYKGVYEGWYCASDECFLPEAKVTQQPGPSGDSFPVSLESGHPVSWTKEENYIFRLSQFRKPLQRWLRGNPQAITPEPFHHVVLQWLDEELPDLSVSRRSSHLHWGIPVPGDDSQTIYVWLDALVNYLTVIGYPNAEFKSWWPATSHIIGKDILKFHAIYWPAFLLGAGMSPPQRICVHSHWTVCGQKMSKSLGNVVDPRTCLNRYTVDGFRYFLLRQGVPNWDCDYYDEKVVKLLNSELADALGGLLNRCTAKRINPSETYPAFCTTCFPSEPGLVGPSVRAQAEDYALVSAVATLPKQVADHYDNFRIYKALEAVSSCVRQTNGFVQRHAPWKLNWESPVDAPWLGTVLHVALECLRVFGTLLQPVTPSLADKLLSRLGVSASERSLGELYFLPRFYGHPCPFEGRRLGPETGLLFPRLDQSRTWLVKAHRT
Summary of the method: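 HepG2 seeded 6000 cells/well on collagen-coated plates, grown 24 h in DMEM/F12 with 10% FBS, pyruvate, antibiotics; then serial 3-fold dilutions from 25 µM in duplicate, 6 days at 37 °C, medium with compound refreshed every 48 h; paraformaldehyde-fixed, COX-1 quantified by in-cell ELISA. Chloramphenicol control.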

[5] = Ratio of drug level in brain to plasma in Swiss Webster mouse at 5 mg/kg, ip measured after 60 mins by LC-MS analysis; type: ADME, organism-based; conditions: 1 h
Summary of the method: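 Swiss Webster mice, triplicate, 5 mg kg⁻¹ IP in 7% Tween80, 5% DMSO, 3% EtOH in saline; plasma and brain collected 1 h post-dose; brain homogenized in water, extracts measured by LC-MS/MS; brain levels corrected for 3% v/w blood content.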

[6] = system: mitochondrial MetRS (mitochondrial protein synthesis); experiment: Selectivity index, ratio of EC50 for inhibition of mitochondrial MetRS-mediated mitochondrial protein synthesis in human HepG2 cells to EC50 for antitrypanosomal activity against blood stream form of Trypanosoma brucei brucei 427; type: toxicity, cell-based; conditions: read-out: Ratio EC50
[7] = Inhibition of recombinant N-terminal His6-tagged trypanosoma brucei brucei 427 Methionyl-tRNA synthetase (237 to 773 residues) expressed in Escherichia coli assessed as ATP depletion using L-methionine and tRNA as substrate by Kinase-Glo luminescence assay

| Compound | CC50 at 48 h [1] [µM] | EC50 [2] [µM] | CC50 at 48 h [3] [µM] | EC50 [4] [µM] | BPR [5] [%] | selectivity ratio [6] | IC50 [7] [µM] |
| --- | --- | --- | --- | --- | --- | --- | --- |
| Clc1ccc(-c2cccc3nc(Cc4nc5nc(Cl)ccc5[nH]4)cn23)c(Cl)c1 | 43.2 | 0.064 | 16.1 | – | – | – | – |
| COc1ccc(-c2cccn3cc(Cc4nc5nc(Cl)ccc5[nH]4)nc23)c(Cl)c1 | – | > 2 | – | – | – | – | – |
| COc1cc(Cl)c(-c2cccc3nc(Cc4nc5nc(Cl)ccc5[nH]4)cn23)cc1OC | 28.2 | 0.0031 | 19 | 0.478 | 0.5 | 154 | – |
| CCn1c(Cc2ccc(Cl)cc2Cl)cn(Cc2nc3cnccc3[nH]2)c1=O | > 50 | 0.39 | > 50 | – | – | – | – |
| CC(C)n1c(Cc2ccc(Cl)cc2Cl)cn(Cc2nc3nc(F)ccc3[nH]2)c1=O | > 50 | 0.0023 | > 50 | – | – | – | – |
| COc1ccc(-c2nccn3c(=O)n(Cc4nc5nc(Cl)ccc5[nH]4)cc23)c(Cl)c1 | > 50 | 0.031 | > 50 | – | – | – | – |
| O=c1n(Cc2nc3nc(F)ccc3[nH]2)cc(Cc2ccc(Cl)cc2Cl)n1C1CCCCC1 | 33.2 | 0.016 | 30.4 | – | – | – | – |
| CCn1c(Cc2ccc(Cl)cc2Cl)cn(Cc2nc3ncccc3[nH]2)c1=O | > 50 | 0.017 | > 50 | – | – | – | – |
| CCn1c(Cc2ccc(OC)cc2Cl)cn(Cc2nc3nc(F)ccc3[nH]2)c1=O | > 50 | 0.0018 | > 50 | 0.075 | 0 | 42 | – |
| CCn1c(Cc2ccc(Cl)cc2Cl)cn(Cc2nc3cc(Cl)ccc3[nH]2)c1=O | 45.3 | 0.069 | 27.1 | – | – | – | – |
| CCn1c(Cc2ccc(Cl)cc2Cl)cn(Cc2nc3c(Cl)cccc3[nH]2)c1=O | > 50 | 0.21 | > 50 | – | – | – | – |
| COc1cc(Cl)c(-c2cccc3nc(Cc4nc5nc(F)ccc5[nH]4)cn23)cc1OC | > 25 | 0.0072 | > 25 | 0.316 | 0 | 45 | – |
| N=C(N)c1ccc(OCCCCCOc2ccc(C(=N)N)cc2)cc1 [PENTAMIDINE] | – | 0.0017 | – | – | – | – | – |
| CCCn1c(Cc2ccc(Cl)cc2Cl)cn(Cc2nc3nc(F)ccc3[nH]2)c1=O | > 50 | 0.0051 | > 50 | 0.195 | 5.5 | 38 | – |
| Cc1ccc(-c2cccc3nc(Cc4nc5nc(Cl)ccc5[nH]4)cn23)c(Cl)c1 | – | > 2 | – | – | – | – | – |
| O=c1n(Cc2nc3nc(F)ccc3[nH]2)cc(Cc2ccc(Cl)cc2Cl)n1CC1(O)CCOCC1 | > 50 | 0.0046 | > 50 | – | – | – | – |
| CCOc1ccc(-c2cccc3nc(Cc4nc5nc(Cl)ccc5[nH]4)cn23)c(Cl)c1 | – | 1.9 | – | – | – | – | – |
| COc1ccc(-c2cccc3nc(Cc4nc5nc(Cl)ccc5[nH]4)cn23)c(Cl)c1 | > 50 | 0.024 | 13 | – | – | – | – |
| COc1ccc(-c2cncc3nc(Cc4nc5nc(Cl)ccc5[nH]4)cn23)c(Cl)c1 | > 50 | 0.032 | > 50 | – | – | – | – |
| CCn1c(Cc2ccc(Cl)cc2Cl)cn(Cc2nc3cc(Cl)c(F)cc3[nH]2)c1=O | 29.8 | 0.22 | 20.9 | – | – | – | – |
| CCn1c(Cc2ccc(Cl)cc2Cl)cn(Cc2nc3nc(F)ccc3[nH]2)c1=O | > 50 | 0.0034 | > 50 | 0.29 | 0.1 | 85 | – |
| CCn1c(Cc2ccc(Cl)cc2Cl)cn(Cc2nc3ccccc3[nH]2)c1=O | > 50 | 0.04 | > 50 | – | – | – | – |
| O=C(N[C@H](CO)[C@H](O)c1ccc([N+](=O)[O-])cc1)C(Cl)Cl [CHLORAMPHENICOL] | – | – | – | 7.9 | – | – | – |

| Compound | CC50 at 48 h [1] [µM] | EC50 [2] [µM] | CC50 at 48 h [3] [µM] | EC50 [4] [µM] | BPR [5] [%] | selectivity ratio [6] | IC50 [7] [µM] |
| --- | --- | --- | --- | --- | --- | --- | --- |
| CCn1c(Cc2ccc(Cl)cc2Cl)cn(Cc2nc3nc(Cl)ccc3[nH]2)c1=O | > 50 | 0.0016 | > 50 | 0.042 | 9.6 | 26 | – |
| CCn1c(Cc2ccc(OC)cc2Cl)cn(Cc2nc3nc(Cl)ccc3[nH]2)c1=O | > 50 | 0.001 | > 50 | 0.039 | 0 | 39 | – |
| O=c1n(Cc2nc3nc(F)ccc3[nH]2)cc(Cc2ccc(Cl)cc2Cl)n1CC1CCOCC1 | > 50 | 0.003 | > 50 | – | – | – | – |
| Clc1cc(Cl)cc(-c2cccc3nc(Cc4nc5nc(Cl)ccc5[nH]4)cn23)c1 | – | 0.196 | – | – | – | – | – |
| CCn1c(Cc2ccc(Cl)cc2Cl)cn(Cc2nc3c(F)c(F)ccc3[nH]2)c1=O | 40.6 | 0.026 | 41 | – | – | – | – |
| O=c1[nH]c(Cc2ccc(Cl)cc2Cl)cn1Cc1nc2ccccc2[nH]1 | – | 0.35 | – | – | – | – | < 0.04 |
| CCn1c(Cc2ccc(Cl)cc2Cl)cn(Cc2nc3ccccc3o2)c1=O | > 50 | > 2 | > 50 | – | – | – | – |
| CCn1c(Cc2ccc(Cl)cc2Cl)cn(Cc2nc3c(Cl)cc(Cl)cc3[nH]2)c1=O | 43.7 | 1.6 | 38.2 | – | – | – | – |
| COc1ccc(Cc2cn(Cc3nc4nc(Cl)ccc4[nH]3)c(=O)n2CC(F)F)c(Cl)c1 | > 50 | 0.0036 | > 50 | – | – | – | – |
| CCCn1c(Cc2ccc(Cl)cc2Cl)cn(Cc2nc3nc(Cl)ccc3[nH]2)c1=O | 26.4 | ≤ 0.0009 | 37.8 | – | – | – | – |
| COc1cc(-c2cccc3nc(Cc4nc5nc(F)ccc5[nH]4)cn23)c(Cl)cc1Cl | > 50 | 0.0084 | 10.4 | 1.75 | 0.6 | 203 | – |
| CCn1c(Cc2ccc(Cl)cc2Cl)cn(Cc2nc3cc(Cl)c(Cl)cc3[nH]2)c1=O | 31.3 | 0.66 | 31.6 | – | – | – | – |
| O=c1n(Cc2nc3nc(F)ccc3[nH]2)cc(Cc2ccc(Cl)cc2Cl)n1CC(F)F | > 50 | 0.0059 | 33.3 | 0.175 | 0 | 30 | – |
| O=c1n(Cc2nc3nc(Cl)ccc3[nH]2)cc(Cc2ccc(Cl)cc2Cl)n1CC(F)F | > 50 | 0.003 | > 50 | 0.43 | 0 | 143 | – |
| COc1cc(-c2cccc3nc(Cc4nc5nc(Cl)ccc5[nH]4)cn23)c(Cl)cc1Cl | > 50 | 0.0035 | 9.5 | 0.507 | 0 | 145 | – |
| CCn1c(Cc2ccc(Cl)cc2Cl)cn(Cc2nc3cc(C(F)(F)F)ccc3[nH]2)c1=O | > 50 | > 2 | > 50 | – | – | – | – |
| O=c1n(Cc2nc3nc(F)ccc3[nH]2)cc(Cc2ccc(Cl)cc2Cl)n1C1CCOCC1 | > 50 | 0.0058 | > 50 | – | – | – | – |
| CCn1c(Cc2ccc(Cl)cc2Cl)cn(Cc2nc3c(F)cccc3[nH]2)c1=O | > 50 | 0.031 | 45 | – | – | – | – |
| CCN(CC)CCCC(C)Nc1c2ccc(Cl)cc2nc2ccc(OC)cc12 (configuration not stated) [QUINACRINE] | 7.6 | – | 4.8 | – | – | – | – |
| COc1ccc(-c2cccc3nc(Cc4nc5nc(F)ccc5[nH]4)cn23)c(Cl)c1 | > 50 | 0.059 | 15.7 | – | – | – | – |
| FC(F)(F)c1ccc(-c2cccc3nc(Cc4nc5nc(Cl)ccc5[nH]4)cn23)c(Cl)c1 | – | 1.78 | – | – | – | – | – |
| CCn1c(Cc2ccc(Cl)cc2Cl)cn(Cc2nc3cc(C)ccc3[nH]2)c1=O | > 50 | 0.11 | > 50 | – | – | – | – |
